# Reference: ChEMBL document CHEMBL1144466, “Mutant prevention concentrations of fluoroquinolones for Enterobacteriaceae expressing the plasmid-carried quinolone resistance determinant qnrA1” (2007)
# Columns and labels:
# [1] = tested on: Klebsiella pneumoniae; experiment: Antimicrobial activity against qnrA1 expressing Klebsiella pneumoniae1960 GyrA Ser83Phe mutant expressing porins by microdilution method; type: functional; conditions: for MIC: Klebsiella pneumoniae
# [2] = tested on: Klebsiella pneumoniae; experiment: Antimicrobial activity against Klebsiella pneumoniae C2 GyrA Ser83Phe/ParC mutant expressing porins by microdilution method; type: functional
# Method in brief: (§1)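 Mutants were selected on Mueller-Hinton agar containing ciprofloxacin or moxifloxacin, with colonies allowed to grow for up to 96 h. Colonies recovered one concentration step below the MPC were tested for ciprofloxacin MIC (μg/ml) by microdilution.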
# [3] = tested on: Escherichia coli; experiment: Antimicrobial activity against Escherichia coli DH10B expressing porins by microdilution method; type: functional; conditions: for MIC: Escherichia coli, DH10B
# Method in brief: (§2)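 Microdilution MICs (μg/ml) of ciprofloxacin, levofloxacin or moxifloxacin against Enterobacteriaceae strains differing in qnrA1 carriage: qnrA1 cloned in pACYC184 in E. coli DH10B, natural qnrA1 plasmids transferred to E. coli J53, clinical K. pneumoniae, and qnrA1-negative isogenic controls.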
# [4] = tested on: Klebsiella pneumoniae; experiment: Antimicrobial activity against qnrA1 expressing Klebsiella pneumoniae 1132 expressing porins by microdilution method; type: functional; conditions: for MIC: Klebsiella pneumoniae; method in brief: as §2
# [5] = tested on: Klebsiella pneumoniae; experiment: Antimicrobial activity against qnrA1 expressing Klebsiella pneumoniae N5 expressing porins by microdilution method; type: functional; conditions: for MIC: Klebsiella pneumoniae, N5; method in brief: as §2
# [6] = tested on: Escherichia coli; experiment: Antimicrobial activity against Escherichia coli DH10B/pACYC184 expressing porins by microdilution method; type: functional; conditions: for MIC: Escherichia coli, DH10B; method in brief: as §2
# [7] = tested on: Klebsiella pneumoniae; experiment: Antimicrobial activity against Klebsiella pneumoniae C2/pMG252 GyrA Ser83Phe/ParC mutant expressing porins by microdilution method; type: functional; method in brief: as §1
# [8] = tested on: Escherichia coli; experiment: Antimicrobial activity against qnrA1 expressing Escherichia coli J53/pN5 expressing porins by microdilution method; type: functional; conditions: for MIC: Escherichia coli, J53; method in brief: as §2
# [9] = tested on: Escherichia coli; experiment: Antimicrobial activity against qnrA1 expressing Escherichia coli J53/pMG252 expressing porins by microdilution method; type: functional; conditions: for MIC: Escherichia coli, J53; method in brief: as §2
# [10] = tested on: Klebsiella pneumoniae; experiment: Antimicrobial activity against Klebsiella pneumoniae C2 GyrA Ser83Phe mutant lacking porins by microdilution method; conditions: for MIC: Klebsiella pneumoniae, C2
# [11] = tested on: Escherichia coli; experiment: Antimicrobial activity against Escherichia coli J53 expressing porins by microdilution method; type: functional; method in brief: as §2
# [12] = tested on: Klebsiella pneumoniae; experiment: Antimicrobial activity against qnrA1 expressing Klebsiella pneumoniae 1132 GyrA/ParC mutant expressing porins by microdilution method; type: functional
# [13] = tested on: Klebsiella pneumoniae; experiment: Antimicrobial activity against qnrA1 expressing Klebsiella pneumoniae UAB1 expressing porins by microdilution method; type: functional; conditions: for MIC: Klebsiella pneumoniae, UAB1
# [14] = tested on: Klebsiella pneumoniae; experiment: Antimicrobial activity against Klebsiella pneumoniae C2/pMG252 GyrA Ser83Phe mutant expressing porins by microdilution method; type: functional; conditions: for MIC: Klebsiella pneumoniae, C2
# [15] = tested on: Escherichia coli; experiment: Antimicrobial activity against qnrA1 expressing Escherichia coli J53/p1960 expressing porins by microdilution method; type: functional; conditions: for MIC: Escherichia coli, J53; method in brief: as §2
# [16] = tested on: Klebsiella pneumoniae; experiment: Antimicrobial activity against qnrA1 expressing Klebsiella pneumoniae N5 GyrA/ParC mutant expressing porins by microdilution method; type: functional
# [17] = tested on: Escherichia coli; experiment: Antimicrobial activity against qnrA1 expressing Escherichia coli DH10B expressing porins by microdilution method; type: functional; conditions: for MIC: Escherichia coli, DH10B; method in brief: as §2
# [18] = tested on: Escherichia coli; experiment: Antimicrobial activity against Escherichia coli J53/p1132 negative expressing porins by microdilution method; type: functional; method in brief: as §2
# [19] = tested on: Klebsiella pneumoniae; experiment: Antimicrobial activity against qnrA1 expressing Klebsiella pneumoniae UAB1 GyrA/ParC mutant expressing porins by microdilution method; type: functional
# [20] = tested on: Klebsiella pneumoniae; experiment: Antimicrobial activity against qnrA1 expressing Klebsiella pneumoniae 1960 GyrA Ser83Phe/ParC mutant expressing porins by microdilution method; type: functional; method in brief: as §1
# [21] = tested on: Escherichia coli; experiment: Antimicrobial activity against Escherichia coli J53 GyrA/ParC mutant expressing porins by microdilution method; type: functional
# [22] = tested on: Escherichia coli; experiment: Antimicrobial activity against qnrA1 expressing Escherichia coli J53/p1960 GyrA/ParC mutant expressing porins by microdilution method; type: functional
# [23] = tested on: Escherichia coli; experiment: Antimicrobial activity against qnrA1 expressing Escherichia coli DH10B GyrA/ParC mutant expressing porins by microdilution method; type: functional
# [24] = tested on: Escherichia coli; experiment: Antimicrobial activity against Escherichia coli J53/p1132 negative GyrA/ParC mutant expressing porins by microdilution method; type: functional
# [25] = tested on: Escherichia coli; experiment: Antimicrobial activity against qnrA1 expressing Escherichia coli J53/pN5 GyrA/ParC mutant expressing porins by microdilution method; type: functional
# Method in brief: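 Broth microdilution MIC, in μg/ml, with ciprofloxacin, levofloxacin or moxifloxacin against the E. coli J53 transconjugant carrying qnrA1.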
# [26] = tested on: Escherichia coli; experiment: Antimicrobial activity against qnrA1 expressing Escherichia coli J53/pMG252 GyrA/ParC mutant expressing porins by microdilution method; type: functional
Compound,MIC [1] [µg/mL],MIC [2] [µg/mL],MPC [3] [µg/mL],MPC [4] [µg/mL],MIC [4] [µg/mL],MPC [5] [µg/mL],MPC [6] [µg/mL],MIC [7] [µg/mL],MPC [8] [µg/mL],MPC [9] [µg/mL],MPC [10] [µg/mL],MIC [10] [µg/mL],MPC [11] [µg/mL],MIC [12] [µg/mL],MPC [13] [µg/mL],MIC [13] [µg/mL],MIC [14] [µg/mL],MPC [15] [µg/mL],MIC [16] [µg/mL],MPC [17] [µg/mL],further results
O=C(O)c1cn(C2CC2)c2cc(N3CCNCC3)c(F)cc2c1=O [CIPROFLOXACIN],1,4,0.015,32,4,4,0.015,64,4,4,8,0.25,0.06,16,16,2,2,4,8,2,MPC [1]: 64 µg/mL; MIC [5]: 0.25 µg/mL; MPC [14]: 128 µg/mL; MPC [18]: 0.06 µg/mL; MIC [19]: 16 µg/mL; MIC [20]: 32 µg/mL
COc1c(N2C[C@@H]3CCCN[C@@H]3C2)c(F)cc2c(=O)c(C(=O)O)cn(C3CC3)c12 [MOXIFLOXACIN],2,2,0.06,32,8,16,0.06,32,4,4,4,0.125,0.125,16,32,4,1,4,4,2,"MIC [3]: 0.002 µg/mL; MIC [5]: 0.5 µg/mL; MIC [21]: 0.5 µg/mL; MIC [22]: 4 µg/mL; MIC [6]: 0.002 µg/mL; MIC [8]: 0.125 µg/mL; MIC [9]: 0.5 µg/mL; MIC ([11]; Escherichia coli, J53): 0.015 µg/mL; MIC [23]: 0.5 µg/mL; MIC [15]: 0.125 µg/mL; MIC [17]: 0.125 µg/mL; MPC [18]: 0.25 µg/mL; MIC ([18]; Escherichia coli, J53): 0.015 µg/mL; MIC [19]: 32 µg/mL; MIC [20]: 16 µg/mL; MIC [24]: 0.25 µg/mL"
C[C@H]1COc2c(N3CCN(C)CC3)c(F)cc3c(=O)c(C(=O)O)cn1c23.C[C@H]1COc2c(N3CCN(C)CC3)c(F)cc3c(=O)c(C(=O)O)cn1c23.O [LEVOFLOXACIN],2,8,0.015,32,4,4,0.015,64,4,4,8,0.25,0.06,16,16,2,2,4,8,2,MPC [1]: 64 µg/mL; MIC [25]: 4 µg/mL; MIC [26]: 2 µg/mL; MIC [3]: 0.004 µg/mL; MIC [22]: 2 µg/mL; MIC [6]: 0.004 µg/mL; MIC [8]: 0.125 µg/mL; MIC [9]: 0.25 µg/mL; MPC [14]: 128 µg/mL; MIC [15]: 0.125 µg/mL; MIC [17]: 0.125 µg/mL; MPC [18]: 0.06 µg/mL; MIC [19]: 16 µg/mL; MIC [20]: 64 µg/mL
